This note sets out measurements from ChEMBL document CHEMBL4304816, “A Novel Biphenyl-based Chemotype of Retinoid X Receptor Ligands Enables Subtype and Heterodimer Preferences” (ACS Med Chem Lett, 2019).

One may read the EC50 as the concentration giving half of the maximal effect.

What all share (type): cell-based
In experiment [1] the target is T1, Retinoic acid receptor RXR-alpha (Homo sapiens) (UniProt P19793).
T1 sequence (whole entry): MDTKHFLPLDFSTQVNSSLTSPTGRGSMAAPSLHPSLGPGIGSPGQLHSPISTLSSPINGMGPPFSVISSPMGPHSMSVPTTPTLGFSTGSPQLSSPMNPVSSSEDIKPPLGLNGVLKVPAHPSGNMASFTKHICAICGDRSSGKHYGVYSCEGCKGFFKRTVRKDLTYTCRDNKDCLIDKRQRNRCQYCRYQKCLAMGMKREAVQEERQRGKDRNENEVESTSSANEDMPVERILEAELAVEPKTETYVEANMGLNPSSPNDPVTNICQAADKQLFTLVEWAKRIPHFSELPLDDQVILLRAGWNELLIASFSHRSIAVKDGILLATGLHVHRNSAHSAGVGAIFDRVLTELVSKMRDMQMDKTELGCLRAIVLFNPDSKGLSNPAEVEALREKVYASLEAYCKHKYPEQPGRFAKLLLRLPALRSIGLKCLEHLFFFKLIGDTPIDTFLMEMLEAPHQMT
The experiment in a line: Agonist activity at Gal4-LBD fused RXRalpha (unknown origin) expressed in HEK293T cells at 0.1 to 3 uM after 14 to 16 hrs in presence of RXR antagonist HX531 by dual-Glo luciferase reporter gene assay. (In general: A reporter such as luciferase makes a cellular process visible.)

The nature of experiment [2]: Agonist activity at full-length human RXR/LXR expressed in HEK293T cells at 10 uM after 14 to 16 hrs in presence of 1 uM T0901317 by dual-glo luciferase reporter gene assay relative to T0901317. As to conditions: HEK-293T, read-out: Activity. The method in brief:
(§1)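 Synergy format: the test compound was co-applied with the partner-receptor reference agonist at 1 μM, either T0901317 (RXR:LXR) or rosiglitazone (RXR:PPARγ). Relative synergistic activation was derived from three independent experiments, each in duplicate; mean reported.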

Experiment [3] addresses T2, Retinoic acid receptor RXR-gamma (Homo sapiens, UniProt P48443).
T2 sequence (P48443 whole entry): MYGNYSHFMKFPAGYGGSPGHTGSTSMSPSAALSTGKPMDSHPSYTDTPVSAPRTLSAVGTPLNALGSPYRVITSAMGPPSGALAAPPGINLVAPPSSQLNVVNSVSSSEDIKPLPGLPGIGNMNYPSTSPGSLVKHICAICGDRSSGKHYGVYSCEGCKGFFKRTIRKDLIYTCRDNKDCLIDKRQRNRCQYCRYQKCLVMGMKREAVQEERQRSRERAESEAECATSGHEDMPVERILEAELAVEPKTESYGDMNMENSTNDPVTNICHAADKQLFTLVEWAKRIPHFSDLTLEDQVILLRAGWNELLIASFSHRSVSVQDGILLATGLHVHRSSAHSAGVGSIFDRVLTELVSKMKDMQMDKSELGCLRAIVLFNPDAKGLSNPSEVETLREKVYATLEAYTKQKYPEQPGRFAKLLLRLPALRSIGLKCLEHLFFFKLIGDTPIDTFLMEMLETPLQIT
The experiment in a line: Agonist activity at Gal4-LBD fused RXRgamma (unknown origin) expressed in HEK293T cells after 14 to 16 hrs by dual-Glo luciferase assay. The method in brief:
(§2)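 Gal4-hybrid RXRα/β/γ reporter gene assays in HEK293T cells. Fold activation is the maximal fold activation versus 0.1% DMSO.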

The species named for the next experiment is Homo sapiens. As to the kind of experiment: Agonist activity at full-length human PPARgamma/RXR expressed in HEK293T cells at 10 uM after 14 to 16 hrs in presence of 1 uM rosiglitazone by dual-glo luciferase reporter gene assay relative to rosiglitazone. The procedure, abridged:
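RXR:PPARγ heterodimer reporter assay run with reference PPARγ agonist rosiglitazone (1 μM) co-applied. Read-out is mean relative synergistic activation, from three independent experiments each run in duplicate.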

Experiment [4] is described as follows: Agonist activity at full-length human RXR/LXR expressed in HEK293T cells at 20 uM after 14 to 16 hrs in presence of 1 uM T0901317 by dual-glo luciferase reporter gene assay relative to T0901317. As to conditions: HEK-293T, read-out: Activity. The procedure, abridged: as §1
The target of experiment [5] is T3, Retinoic acid receptor gamma (Homo sapiens) (UniProt P13631).
T3 sequence (whole entry): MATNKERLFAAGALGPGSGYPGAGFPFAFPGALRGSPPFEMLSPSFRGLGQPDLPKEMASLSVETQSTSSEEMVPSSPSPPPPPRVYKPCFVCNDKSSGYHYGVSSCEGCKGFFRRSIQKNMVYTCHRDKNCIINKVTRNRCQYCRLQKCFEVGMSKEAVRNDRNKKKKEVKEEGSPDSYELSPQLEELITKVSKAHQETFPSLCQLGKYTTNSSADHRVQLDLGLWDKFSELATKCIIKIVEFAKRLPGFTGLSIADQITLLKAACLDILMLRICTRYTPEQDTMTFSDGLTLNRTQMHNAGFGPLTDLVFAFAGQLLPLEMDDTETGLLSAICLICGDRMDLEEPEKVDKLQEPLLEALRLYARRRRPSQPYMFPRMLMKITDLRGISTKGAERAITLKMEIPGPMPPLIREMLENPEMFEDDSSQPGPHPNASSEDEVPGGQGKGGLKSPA
As to the kind of experiment: Agonist activity at Gal4-LBD fused RARgamma (unknown origin) expressed in HEK293T cells after at 20 uM 14 to 16 hrs by dual-Glo luciferase assay. The method in brief:
(§3)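 Gal4-hybrid reporter gene selectivity panel of related nuclear receptors (PPARα/β/γ, RARα/β/γ) in HEK293T cells. Activity is read as mean fold activation versus 0.1% DMSO vehicle, n ≥ 2.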

The target in experiment [6] is T4, Retinoic acid receptor beta (Homo sapiens) (UniProt P10826).
T4 sequence (whole entry): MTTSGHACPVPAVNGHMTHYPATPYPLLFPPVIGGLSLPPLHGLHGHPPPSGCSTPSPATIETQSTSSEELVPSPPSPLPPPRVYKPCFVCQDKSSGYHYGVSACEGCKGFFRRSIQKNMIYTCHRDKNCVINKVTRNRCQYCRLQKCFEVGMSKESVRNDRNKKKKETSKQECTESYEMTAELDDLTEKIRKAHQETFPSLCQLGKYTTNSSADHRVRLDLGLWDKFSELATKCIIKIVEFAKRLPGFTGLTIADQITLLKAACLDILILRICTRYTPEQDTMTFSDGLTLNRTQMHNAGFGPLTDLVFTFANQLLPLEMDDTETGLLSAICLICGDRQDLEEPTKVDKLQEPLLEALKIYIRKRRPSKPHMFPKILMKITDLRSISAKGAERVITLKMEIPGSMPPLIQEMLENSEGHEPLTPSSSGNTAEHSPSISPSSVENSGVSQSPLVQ
As to the kind of experiment: Agonist activity at Gal4-LBD fused RARbeta (unknown origin) expressed in HEK293T cells at 20 uM after 14 to 16 hrs by dual-Glo luciferase assay. The method in brief: as §3

Experiment [7] deals with T1, Retinoic acid receptor RXR-alpha (Homo sapiens). The experiment in a line: Agonist activity at Gal4-LBD fused RXRalpha (unknown origin) expressed in HEK293T cells assessed as fold activation at 10 uM after 14 to 16 hrs by dual-Glo luciferase assay relative to untreated control. The procedure, abridged: as §2

The source made the active and inactive calls. The calls are words filed in the database; no cut-off is given here.

Turning to `Cc1cc(-c2cc(C(F)(F)F)cc(C(F)(F)F)c2)ccc1CC(=O)O`, the Activity result in experiment [1] is “inactive”. In experiment [2], the activity at 10 µM is 64%. Further, in experiment [3], a half-maximal response (EC50) required 1 µM. Moreover, in the experiment filed under Homo sapiens, the Activity stood at 84%.
On to `Cc1cc(-c2ccc(C(=O)O)cc2)cc(C(C)(C)C)c1`, for which the activity at 20 µM in experiment [4] was 70%. The Activity result in experiment [5] and in experiment [6] was “Active” throughout.
Regarding `Cc1cc(-c2cc(C(C)(C)C)cc(C(C)(C)C)c2)ccc1C(=O)O`, in experiment [7], the fold change (FC) is 3.
